# In ChEMBL document CHEMBL3046780, “Syntheses and herbicidal activity of new triazolopyrimidine-2-sulfonamides as acetohydroxyacid synthase inhibitor” (Bioorg Med Chem, 2010):
# Assays:
# [1] = tested on: Eclipta prostrata; experiment: Post-emergence herbicidal activity against Eclipta prostrata assessed as growth inhibition at 75 g ai/ha measured 15 days post compound treatment under green house conditions; type: functional; conditions: 360 h, read-out: GI
# Method in brief: (§1)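 Compounds formulated as 100 g/L emulsifiable concentrate (DMF solvent, Tween-80 emulsifier), diluted with water, sprayed post-emergence on pot-grown weeds in clay soil (pH 6.5, 1.6% organic matter). Seeds sown 1-3 cm deep, grown at 15-30 °C. Dicots were treated at the 2-leaf stage and monocots at the 1-leaf stage. Untreated and DMF-treated controls were included. Injury was rated visually 15 days after treatment.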
# [2] = tested on: Echinochloa crus-galli; experiment: Post-emergence herbicidal activity against Echinochloa crus-galli (barnyard grass) assessed as growth inhibition at 150 g ai/ha measured 15 days post compound treatment under green house conditions; type: functional; conditions: 360 h, read-out: GI; method in brief: as §1
# [3] = tested on: Cyperus iria; experiment: Post-emergence herbicidal activity against Cyperus iria assessed as growth inhibition at 75 g ai/ha measured 15 days post compound treatment under green house conditions; type: functional; conditions: 360 h, read-out: GI; method in brief: as §1
# [4] = tested on: Eclipta prostrata; experiment: Post-emergence herbicidal activity against Eclipta prostrata assessed as growth inhibition at 37.5 g ai/ha measured 15 days post compound treatment under green house conditions; type: functional; conditions: 360 h, read-out: GI; method in brief: as §1
# [5] = tested on: Cerastium arvense; experiment: Post-emergence herbicidal activity against Cerastium arvense assessed as growth inhibition at 150 g ai/ha measured 15 days post compound treatment under green house conditions; type: functional; conditions: 360 h, read-out: GI; method in brief: as §1
# [6] = tested on: Digitaria sanguinalis; experiment: Post-emergence herbicidal activity against Digitaria sanguinalis (hairy crabgrass) assessed as growth inhibition at 150 g ai/ha measured 15 days post compound treatment under green house conditions; type: functional; conditions: 360 h, read-out: GI; method in brief: as §1
# [7] = tested on: Brassica juncea; experiment: Post-emergence herbicidal activity against Brassica juncea assessed as growth inhibition at 150 g ai/ha measured 15 days post compound treatment under green house conditions; type: functional; conditions: 360 h, read-out: GI; method in brief: as §1
# [8] = tested on: Galium aparine; experiment: Post-emergence herbicidal activity against Galium aparine assessed as growth inhibition at 150 g ai/ha measured 15 days post compound treatment under green house conditions; type: functional; conditions: 360 h, read-out: GI; method in brief: as §1
# [9] = tested on: Rumex acetosa; experiment: Post-emergence herbicidal activity against Rumex acetosa assessed as growth inhibition at 75 g ai/ha measured 15 days post compound treatment under green house conditions; type: functional; conditions: 360 h, read-out: GI; method in brief: as §1
# [10] = tested on: Rumex acetosa; experiment: Post-emergence herbicidal activity against Rumex acetosa assessed as growth inhibition at 150 g ai/ha measured 15 days post compound treatment under green house conditions; type: functional; conditions: 360 h, read-out: GI; method in brief: as §1
# [11] = tested on: Galium aparine; experiment: Post-emergence herbicidal activity against Galium aparine assessed as growth inhibition at 37.5 g ai/ha measured 15 days post compound treatment under green house conditions; type: functional; conditions: 360 h, read-out: GI; method in brief: as §1
# [12] = tested on: Chenopodium album; experiment: Post-emergence herbicidal activity against Chenopodium album assessed as growth inhibition at 150 g ai/ha measured 15 days post compound treatment under green house conditions; type: functional; conditions: 360 h, read-out: GI; method in brief: as §1
# [13] = tested on: Galium aparine; experiment: Post-emergence herbicidal activity against Galium aparine assessed as growth inhibition at 75 g ai/ha measured 15 days post compound treatment under green house conditions; type: functional; conditions: 360 h, read-out: GI; method in brief: as §1
# [14] = tested on: Cerastium arvense; experiment: Post-emergence herbicidal activity against Cerastium arvense assessed as growth inhibition at 75 g ai/ha measured 15 days post compound treatment under green house conditions; type: functional; conditions: 360 h, read-out: GI; method in brief: as §1
# [15] = tested on: Polygonum humifusum; experiment: Post-emergence herbicidal activity against Polygonum humifusum assessed as growth inhibition at 75 g ai/ha measured 15 days post compound treatment under green house conditions; type: functional; conditions: 360 h, read-out: GI; method in brief: as §1
# [16] = tested on: Cyperus iria; experiment: Post-emergence herbicidal activity against Cyperus iria assessed as growth inhibition at 150 g ai/ha measured 15 days post compound treatment under green house conditions; type: functional; conditions: 360 h, read-out: GI; method in brief: as §1
# [17] = tested on: Rumex acetosa; experiment: Post-emergence herbicidal activity against Rumex acetosa assessed as growth inhibition at 37.5 g ai/ha measured 15 days post compound treatment under green house conditions; type: functional; conditions: 360 h, read-out: GI; method in brief: as §1
# [18] = tested on: Cerastium arvense; experiment: Post-emergence herbicidal activity against Cerastium arvense assessed as growth inhibition at 37.5 g ai/ha measured 15 days post compound treatment under green house conditions; type: functional; conditions: 360 h, read-out: GI; method in brief: as §1
# [19] = target: T1, Acetolactate synthase, chloroplastic (Arabidopsis thaliana, UniProt P17597)
# T1 sequence (P17597 whole entry): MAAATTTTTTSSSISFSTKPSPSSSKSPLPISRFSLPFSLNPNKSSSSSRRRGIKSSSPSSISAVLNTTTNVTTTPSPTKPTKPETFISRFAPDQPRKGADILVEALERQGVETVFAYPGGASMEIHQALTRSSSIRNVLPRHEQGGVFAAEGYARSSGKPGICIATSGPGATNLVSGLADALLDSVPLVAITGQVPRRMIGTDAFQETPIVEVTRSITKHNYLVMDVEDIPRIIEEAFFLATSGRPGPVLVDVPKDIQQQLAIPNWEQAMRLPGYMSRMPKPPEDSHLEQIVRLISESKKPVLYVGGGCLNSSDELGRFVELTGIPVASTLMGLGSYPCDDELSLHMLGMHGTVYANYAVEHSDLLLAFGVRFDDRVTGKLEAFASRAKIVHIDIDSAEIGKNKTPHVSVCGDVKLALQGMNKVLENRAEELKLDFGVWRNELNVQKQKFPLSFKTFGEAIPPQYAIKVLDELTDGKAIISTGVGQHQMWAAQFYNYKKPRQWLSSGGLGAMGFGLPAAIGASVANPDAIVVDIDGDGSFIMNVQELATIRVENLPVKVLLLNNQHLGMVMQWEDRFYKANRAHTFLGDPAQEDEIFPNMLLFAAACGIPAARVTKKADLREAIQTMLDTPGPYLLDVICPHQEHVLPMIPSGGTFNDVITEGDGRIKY
# [20] = tested on: Eclipta prostrata; experiment: Post-emergence herbicidal activity against Eclipta prostrata assessed as growth inhibition at 150 g ai/ha measured 15 days post compound treatment under green house conditions; type: functional; conditions: 360 h, read-out: GI; method in brief: as §1
# [21] = tested on: Cyperus iria; experiment: Post-emergence herbicidal activity against Cyperus iria assessed as growth inhibition at 37.5 g ai/ha measured 15 days post compound treatment under green house conditions; type: functional; conditions: 360 h, read-out: GI; method in brief: as §1
# [22] = tested on: Amaranthus retroflexus; experiment: Post-emergence herbicidal activity against Amaranthus retroflexus assessed as growth inhibition at 37.5 g ai/ha measured 15 days post compound treatment under green house conditions; type: functional; conditions: 360 h, read-out: GI; method in brief: as §1
# [23] = tested on: Poa annua; experiment: Post-emergence herbicidal activity against Poa annua assessed as growth inhibition at 150 g ai/ha measured 15 days post compound treatment under green house conditions; type: functional; conditions: 360 h, read-out: GI; method in brief: as §1
# [24] = tested on: Chenopodium album; experiment: Post-emergence herbicidal activity against Chenopodium album assessed as growth inhibition at 75 g ai/ha measured 15 days post compound treatment under green house conditions; type: functional; conditions: 360 h, read-out: GI; method in brief: as §1
# [25] = tested on: Amaranthus retroflexus; experiment: Post-emergence herbicidal activity against Amaranthus retroflexus assessed as growth inhibition at 75 g ai/ha measured 15 days post compound treatment under green house conditions; type: functional; conditions: 360 h, read-out: GI; method in brief: as §1
# [26] = tested on: Polygonum humifusum; experiment: Post-emergence herbicidal activity against Polygonum humifusum assessed as growth inhibition at 37.5 g ai/ha measured 15 days post compound treatment under green house conditions; type: functional; conditions: 360 h, read-out: GI; method in brief: as §1
# [27] = tested on: Chenopodium album; experiment: Post-emergence herbicidal activity against Chenopodium album assessed as growth inhibition at 37.5 g ai/ha measured 15 days post compound treatment under green house conditions; type: functional; conditions: 360 h, read-out: GI; method in brief: as §1
# [28] = tested on: Polygonum humifusum; experiment: Post-emergence herbicidal activity against Polygonum humifusum assessed as growth inhibition at 150 g ai/ha measured 15 days post compound treatment under green house conditions; type: functional; conditions: 360 h, read-out: GI; method in brief: as §1
# [29] = tested on: Amaranthus retroflexus; experiment: Post-emergence herbicidal activity against Amaranthus retroflexus assessed as growth inhibition at 150 g ai/ha measured 15 days post compound treatment under green house conditions; type: functional; conditions: 360 h, read-out: GI; method in brief: as §1
SMILES,inhibition of growth at 75 g/ha [1] [%],inhibition of growth at 150 g/ha [2] [%],inhibition of growth at 75 g/ha [3] [%],inhibition of growth at 37.5 g/ha [4] [%],inhibition of growth at 150 g/ha [5] [%],inhibition of growth at 150 g/ha [6] [%],inhibition of growth at 150 g/ha [7] [%],inhibition of growth at 150 g/ha [8] [%],inhibition of growth at 75 g/ha [9] [%],inhibition of growth at 150 g/ha [10] [%],inhibition of growth at 37.5 g/ha [11] [%],inhibition of growth at 150 g/ha [12] [%],inhibition of growth at 75 g/ha [13] [%],inhibition of growth at 75 g/ha [14] [%],inhibition of growth at 75 g/ha [15] [%],inhibition of growth at 150 g/ha [16] [%],inhibition of growth at 37.5 g/ha [17] [%],inhibition of growth at 37.5 g/ha [18] [%],Ki [19] [µM],inhibition of growth at 150 g/ha [20] [%],also measured
COc1ccn2nc(S(=O)(=O)Nc3cccc(Cl)c3Cl)nc2n1,50,< 50,50,50,< 50,< 50,≥ 80,50,50,50,50,< 50,50,< 50,50,50,50,< 50,14.8,≥ 50,inhibition of growth at 37.5 g/ha [21]: 50%; inhibition of growth at 37.5 g/ha [22]: 50%; inhibition of growth at 150 g/ha [23]: < 50%; inhibition of growth at 75 g/ha [24]: < 50%; inhibition of growth at 75 g/ha [25]: 50%; inhibition of growth at 37.5 g/ha [26]: 50%; inhibition of growth at 37.5 g/ha [27]: < 50%; inhibition of growth at 150 g/ha [28]: 50%; inhibition of growth at 150 g/ha [29]: ≥ 50%
COC(=O)c1cccc(Cl)c1NS(=O)(=O)c1nc2nc(OC)ccn2n1,≥ 80,50,50,50,≥ 90,< 50,≥ 90,≥ 90,≥ 80,≥ 80,≥ 80,≥ 90,≥ 90,≥ 80,50,50,≥ 80,≥ 80,1.61,≥ 90,inhibition of growth at 37.5 g/ha [21]: 50%; inhibition of growth at 37.5 g/ha [22]: ≥ 80%; inhibition of growth at 150 g/ha [23]: < 50%; inhibition of growth at 75 g/ha [24]: ≥ 90%; inhibition of growth at 75 g/ha [25]: ≥ 80%; inhibition of growth at 37.5 g/ha [26]: 50%; inhibition of growth at 37.5 g/ha [27]: ≥ 80%; inhibition of growth at 150 g/ha [28]: 50%; inhibition of growth at 150 g/ha [29]: ≥ 80%
